STAT3 activator: IL-6 driven STAT3 reporter potentiators, primary screen, U3A cells, luciferase, luminescence, MLSCN library; IL-6 STAT3-luciferase reporter; 100% = signal with IL-6 EC80 alone; activation (% of control), % at 5.6 µM; hit rate 0.91% among 190,000; AID 871, 2007;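 active = activation above the screen-wide mean of compound activation plus 3 SD, cut at about 130% in these data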;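 also: 0% = background luminescence of wells with medium and substrate only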
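system = STAT3-luciferase reporter U3A cells | reagent = IL-6 stimulus at 33 ng/mL final | timing = 1 h compound pre-exposure, 6 h IL-6 stimulation, 37 °C | measured by = luminescence | evaluation = % activation versus median of IL-6-stimulated wells | control set = IL-6-only wells as 100% reference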
C8 TRAIL sens: viability loss with TRAIL in NB7+C8 cells, primary screen, TRAIL sensitizer project, cell-based, ATPlite luminescence | inhibition (viability loss, TRAIL sensitization), % at 10 µM | hit rate 1% among 360,000;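 active = compounds causing at least 50% loss of cell viability in the single-dose screen, relative to plate controls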
PPC-1+TRAIL kill: compounds killing PPC-1 cancer cells with TRAIL present, primary screen, TRAIL potentiator project, ATPLite luminescence, uHTS; PPC-1 cells + TRAIL, ATPLite viability luminescence; hit rate 0.41% among 220,000; AID 1443, 2008; cell killing (% activity), % at 4 µM or 5 µM;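 active = cell killing above 50% in the first pass at 4 µM, then a duplicate retest at 5 µM averaging 50% or more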;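 also: plate controls were cells with TRAIL plus DMSO for no effect and medium-only wells lacking cells for full effect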
STAT3 inh: IL-6 driven STAT3 reporter inhibitors, primary screen, U3A cells, luciferase, luminescence, MLSCN library; hit rate 0.89% among 190,000; IL-6 STAT3-luciferase reporter; host cell line lacks STAT1; inhibition, % at 5.5 µM; AID 862, 2007;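 active = inhibition above the mean inhibition across all screened compounds plus 3 SD, cut at about 44% in these data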;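 also: 0% = DMSO only wells and 100% = 100 µM nifuroxazide control wells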
STAT1 inh: STAT1 signaling inhibitors, primary screen, cell-based, HTS, luciferase reporter | NIH 3T3 STAT1-luciferase reporter, IFN-gamma, luminescence | inhibition, % at 5.5 µM | hit rate 0.35% among 200,000;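 active = inhibition above a set limit, the mean inhibition across all tested compounds plus 3 SD, cut at about 34% in these data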;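 also: 0% = IFN-gamma with DMSO and 100% = IFN-gamma with 300 µM nifuroxazide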
HSP90 refold inh: HSP90 inhibitors, primary screen, cell lysate, luminescence; Heat shock protein HSP 90 (rabbit reticulocyte lysate; luciferase refolding); Rabbit reticulocyte lysate, luciferase refolding luminescence, 3 h; inhibition, % at 5.6 µM; hit rate 0.91% among 290,000; AID 1789, 2009;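 active = inhibition above the screen-wide mean plus 3 SD, computed separately per campaign, cut at about 16% in these data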;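 also: 0% = DMSO wells and 100% = 60 µM geldanamycin wells; inhibitors lower the luminescence because luciferase stays unfolded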
HSP90 confirm: HSP90 inhibitors, confirmation, cell lysate, luminescence | shares compounds with HSP90 refold inh | hit rate 64% among 2,300 | inhibition, % at 5.9 µM | AID 1846, 2009 | rabbit reticulocyte lysate, luciferase refolding luminescence, 3 h; in the data active = inhibition above about 18%;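 also: 0% = vehicle wells and 100% = reference inhibitor wells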
luciferase ctr: firefly luciferase inhibitors, HSP90 counter-screen, confirmation, artefact control for HSP90 inhibitor project, biochemical, luminescence, triplicate. shares compounds with HSP90 refold inh. inhibition, % at 5.9 µM. hit rate 48% among 2,300. purified native firefly luciferase;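 active = inhibition above the mean inhibition of all tested sample wells plus 3 SD, cut at about 10% in these data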;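 also: 0% = DMSO with luciferase and 100% = wells lacking luciferase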
Target sequence (P08659 whole entry, looked up): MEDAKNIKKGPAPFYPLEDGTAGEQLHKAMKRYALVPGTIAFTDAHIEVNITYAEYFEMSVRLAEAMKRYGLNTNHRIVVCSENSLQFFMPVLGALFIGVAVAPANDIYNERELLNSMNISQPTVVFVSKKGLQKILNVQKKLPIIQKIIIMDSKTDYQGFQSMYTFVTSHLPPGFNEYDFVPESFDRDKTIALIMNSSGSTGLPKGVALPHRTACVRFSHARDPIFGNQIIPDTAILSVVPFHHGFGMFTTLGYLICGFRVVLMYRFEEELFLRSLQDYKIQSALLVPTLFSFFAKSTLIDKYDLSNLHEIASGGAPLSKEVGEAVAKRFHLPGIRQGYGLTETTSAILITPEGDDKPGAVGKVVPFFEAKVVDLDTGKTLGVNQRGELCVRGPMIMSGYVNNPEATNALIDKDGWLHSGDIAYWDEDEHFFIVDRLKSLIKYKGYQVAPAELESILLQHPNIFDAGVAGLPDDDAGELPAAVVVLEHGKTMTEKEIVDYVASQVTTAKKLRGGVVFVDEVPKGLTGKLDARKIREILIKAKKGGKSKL
The depositor's hits bear a star; . = no result given. Rows were chosen to be rich in hits. Some 2.3% of all compounds tested hit in one or more screens of this group.

SMILES	STAT3 activator	C8 TRAIL sens	PPC-1+TRAIL kill	STAT3 inh	STAT1 inh	HSP90 refold inh	HSP90 confirm	luciferase ctr
COc1cccc(C(=O)Nc2ccc3ccccc3c2)c1	.	48	.	.	.	18*	46*	37*
CC1CCCCN1S(=O)(=O)c1ccccc1[N+](=O)[O-] (centres undefined)	102	-7	14	2	9	-1	.	.
CC(=O)NC1=NN(c2ccccc2)C(=O)C1	102	-7	8	3	3	18*	-7	-11
C=CCn1c(C)cc(C(=O)COC(=O)[C@@H](NC(=O)c2ccccc2Cl)C(C)C)c1C	65	85*	77*	40	22	27*	54*	43*
N/C(=N\OC(=O)c1cccc(Br)c1)c1ccccn1	.	77*	.	.	.	42*	26*	74*
CCOC(=O)c1cc(-c2ccccc2)sc1NC(=O)C(C)N1C(=O)NC(C)(c2ccc(Cl)cc2)C1=O (centres undefined)	95	-9	5	11	5	18*	9	-6
CCOC(=O)c1nc(N/N=C/c2ccccc2)sc1Br	.	0	.	.	.	21*	28*	-24
Cc1ccc(-c2csc(NC(=O)c3ccc(-c4ccccc4)cc3)n2)o1	71	66*	21	42	-6	37*	36*	0
COc1ccc(C(=O)NCCn2cc(SCC(N)=O)c3ccccc32)cc1	.	7	2	.	.	74*	9	-9
COc1ccc(C(=O)c2ccc(N(C)C)cc2)c(OC)c1	97	1	5	8	-17	-2	.	.
c1ccc(-c2nnc(-c3ccccn3)s2)nc1	.	38	48	.	.	35*	64*	44*
COc1cc(C(=O)NCC(=O)NCCN2C(=O)S/C(=C\c3ccc4c(c3)OCO4)C2=O)cc(OC)c1OC	.	5	.	.	.	.	.	.
COc1cccc(/C=N/NC(=O)c2[nH]c(C)c(C(=O)N/N=C/c3cccc(OC)c3O)c2C)c1O	108	7	20	-4	-2	32*	-10	-19
COCCN(C(=O)c1ccccc1F)c1nc(-c2ccc(OC)cc2)cs1	.	7	.	.	.	7	.	.
CC(=O)c1cccc(NC(=O)c2ccc3c(c2)CCCC3)c1	.	36	.	.	.	6	.	.
CCOC(=O)N1CCC(=NNc2nc3ccccc3s2)CC1	.	-6	-6	.	.	26*	2	-8
CCN=C(NCC)SC1CC(=O)N(c2ccc(OCC)cc2)C1=O (centres undefined)	.	-2	2	.	-10	0	.	.
O=C(CCN1C(=O)NC2(CCCC2)C1=O)Nc1ccc(Sc2ccc(Br)cc2)cc1	.	9	.	.	.	.	.	.
Cc1ccc(NCN2C(=O)C3CC=CCC3C2=O)cc1 (centres undefined)	101	-13	12	1	1	2	.	.
COc1ccc(SCC(=O)c2cc(C)c(OC(=S)N(C)C)c(C)c2)cc1	88	8	21	14	-7	9	.	.
O=C(NCc1ccccc1)C(=O)Nc1cccc(C(=O)O)c1	.	6	4	.	.	42*	71*	73*
CCOC(=O)c1cn2nc(N3CCCCC3)ccc2n1	.	53*	32	.	.	39*	72*	59*
O=C(NCc1ccco1)c1ccccc1Br	106	0	-10	-3	4	19*	0	-6
Cc1nc(N2CCCCC2)[nH]c(=O)c1CN(C)N=O	.	-2	.	.	.	.	.	.
COc1ccccc1C(=O)N(Cc1ccccc1)c1ccc(C)cc1	.	4	.	.	.	57*	-7	-11
SMILES	STAT3 activator	C8 TRAIL sens	PPC-1+TRAIL kill	STAT3 inh	STAT1 inh	HSP90 refold inh	HSP90 confirm	luciferase ctr
O=C(Nc1ncccc1O)c1ccc(OCC2CCCO2)cc1 (centres undefined)	.	18	.	.	.	24*	44*	20*
CC(=O)N(CCC(Cc1ccccc1)c1ccco1)Cc1ccco1 (centres undefined)	.	-5	-6	.	.	22*	4	2
O=C(O)c1cc(N2C(=O)C3CCCCC3C2=O)ccc1NCc1cccnc1 (centres undefined)	101	9	13	1	4	-3	.	.
CC1CCCC(C)N1C(=O)CSc1nnc(-c2c[nH]c3ccccc23)o1 (centres undefined)	94	-3	3	10	-22	-4	.	.
CCOC(=O)c1sc(NS(=O)(=O)c2cc(C)ccc2C)nc1C	102	-13	19	-1	0	2	.	.
Cc1cc(N/N=C/c2ccccc2O)nc(-c2ccccc2O)n1	106	19	39	-10	6	5	.	.
COc1cc(N2Cc3ccccc3C2)ccc1C=O	.	-5	.	.	.	54*	40*	-7
O=C(COc1ccc(S(=O)(=O)N2CCCC2)cc1)Nc1ccc2c(c1)OCCO2	102	-1	-5	0	-6	-2	.	.
Nc1ccc2nc(-c3ccc(N)c(Cl)c3)[nH]c2c1	72	31	40	35	-49	1	.	.
O=c1[nH]c(Nc2ccccc2)cc2ccccc12	96	-6	-2	9	-13	17*	25*	-1
O=C(NNc1nc2ccccc2o1)c1ccccc1	.	13	22	.	.	20*	28*	20*
COCCn1c(C)cc(C(=O)CSc2nnc(C)s2)c1C	26	50*	39	92*	39*	48*	80*	72*
CN1CCCC(OC(=O)c2cc(Cl)ccc2Cl)C1 (centres undefined)	89	-3	8	19	9	4	.	.
Cc1c(C(=O)O)oc2ccc(S(=O)(=O)NCc3ccccc3)cc12	99	6	11	5	7	2	.	.
CCOC(=O)/C(C#N)=C/c1c(Oc2cccc(C)c2)nc2ccccn2c1=O	.	-1	3	.	.	29*	-5	-7
Cc1cc(C(=O)Nc2ccc(N3CCCCC3)cc2)no1	.	40	17	.	.	24*	50*	36*
Cc1ccc(S(=O)(=O)Cc2ccc(C(=O)OCc3ccccc3)cc2)cc1	98	1	-2	2	6	1	.	.
Cc1cc(C(=O)Nc2cnc3ccccc3c2)ccc1[N+](=O)[O-]	80	10	0	29	-40	-4	.	.
CCCNc1nc(N2CCCC2)nc(N2CCCC2)n1	104	24	.	-2	21	-1	.	.

Bioassay records: PubChem BioAssay, several laboratories
